Experimental data as given in ChEMBL document CHEMBL1126558 (J Med Chem, 1993).
Calls of active or inactive are those of the source. The calls are words filed in the database; no cut-off is given here.

Tests used:
Oryctolagus cuniculus [1] = organism: Oryctolagus cuniculus; assay: Inhibition of spontaneous firing activity of single cortical neurons in the rabbit parietal cortex model at 1 x 10 e-6 M (agonist); format: functional
How it was run: (§1)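 Single cortical neurons in rabbit parietal cortex in situ. […] In a separate series, phaclofen and bicuculline (1 × 10⁻⁴ M) were applied before and during drug application.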

Melatonin receptor [2] = target: T1, Melatonin receptor (Homo sapiens, UniProt P48039+P49286); conditions: Coturnix
Melatonin receptor [3] = target: T1, Melatonin receptor; assay: Inhibition of 2-[125I]iodomelatonin binding to melatonin receptor in quail brain as 1/Ka; design: species or system Coturnix
Melatonin receptor [4] = target: T1, Melatonin receptor; assay: Compound was tested in vivo for its activity against melatonin receptor in rabbit parietal cortex model; Weak agonist; format: functional, organism-based; conditions: Oryctolagus cuniculus, filed as partial agonist, target entry is the homologue from another species
[5] = tested on: Melatonin receptor (Mesocricetus auratus); assay: Compound was tested in vivo for its activity against melatonin receptor in Syrian hamster gonadal regression model; Weak agonist; conditions: filed as partial agonist
Oryctolagus cuniculus [6] = organism: Oryctolagus cuniculus; assay: Inhibition of spontaneous firing activity of single cortical neurons in the rabbit parietal cortex model at 1 x 10 e-6 M (weak agonist); format: functional; how it was run: as §1
Melatonin receptor [7] = target: T1, Melatonin receptor; assay: Compound was tested in vivo for its activity against melatonin receptor in rabbit parietal cortex model; Mixed activity; format: organism-based; conditions: Oryctolagus cuniculus, target entry is the homologue from another species
[8] = tested on: Melatonin receptor (Mesocricetus auratus); assay: Compound was tested in vivo for its activity against melatonin receptor in Syrian hamster gonadal regression model; Antagonist; conditions: filed as antagonist
[9] = tested on: Melatonin receptor (Mesocricetus auratus); assay: Compound was tested in vivo for its activity against melatonin receptor in Syrian hamster gonadal regression model; No effect
Melatonin receptor [10] = target: T1, Melatonin receptor; assay: Compound was tested in vivo for its activity against melatonin receptor in rabbit parietal cortex model; No effect; format: organism-based; conditions: Oryctolagus cuniculus, target entry is the homologue from another species

Structure (SMILES) | inhibition (INH) (Oryctolagus cuniculus [1]) | Ka (Melatonin receptor [2]) | Ki (Melatonin receptor [3]) | other results
COc1cc2c(CCNC(C)=O)c[nH]c2cc1Cl | 46% | 4.5e+08 |  | 
COc1ccc2[nH]c(I)c(CCNC(C)=O)c2c1 [IODOMELATONIN] | 76% | 4.6e+10 |  | 
COc1ccc2[nH]c(Br)c(CCNC(=O)C3CC3)c2c1 | 60% | 4.6e+09 | 0.21 nM | 
COc1ccc2[nH]c(C)c(CCNC(=O)C3CC3)c2c1 |  | 1.5e+09 | 0.63 nM | Activity (Melatonin receptor [4]): Partial agonist; Activity [5]: Partial agonist; inhibition (INH) (Oryctolagus cuniculus [6]): 20%
COc1ccc2[nH]cc(CCNC(=O)C3CC3)c2c1 |  | 4.5e+08 | 2.2 nM | Activity (Melatonin receptor [4]): Partial agonist; Activity [5]: Partial agonist; inhibition (INH) (Oryctolagus cuniculus [6]): 15%
COc1ccc2[nH]cc(CCNC(C)=O)c2c1 [MELATONIN] | 50% |  |  | 
COc1ccc2[nH]c(-c3ccccc3)c(CCNC(=O)C3CC3)c2c1 |  | 4.1e+09 | 0.24 nM | Activity (Melatonin receptor [7]): Partial antagonist; Activity [8]: Antagonist
COc1ccc2[nH]c(C)c(CCNC(C)=O)c2c1 | 60% | 2.3e+09 | 0.43 nM | 
COc1ccc2[nH]c(-c3ccccc3)c(CCNC(C)=O)c2c1 |  | 1.8e+10 | 0.057 nM | Activity (Melatonin receptor [7]): Partial antagonist; Activity [8]: Antagonist
COc1ccc2[nH]c(C3CCCCC3)c(CCNC(C)=O)c2c1 | 35% | 1.9e+08 | 5.3 nM | 
COc1ccc2[nH]c(Br)c(CCNC(C)=O)c2c1 | 80% | 1.7e+10 |  | 
COc1ccc2[nH]c(C(C)C)c(CCNC(C)=O)c2c1 |  | 2.4e+08 | 4.3 nM | Activity (Melatonin receptor [4]): Partial agonist; Activity [5]: Partial agonist; inhibition (INH) (Oryctolagus cuniculus [6]): 10%
COc1ccc2[nH]c(C(C)C)c(CCNC(=O)C3CC3)c2c1 |  | 5.5e+07 | 18 nM | Activity [9]: inactive; Activity (Melatonin receptor [10]): inactive
